Reference: ChEMBL document CHEMBL1817572, “New, potent, selective, and short-acting peptidic V1a receptor agonists” (J Med Chem, 2011)
Numbered stars: 1 amine (or outer) side, 2 acyl side, 3 side chain; on linkers, the order of the positions; unused ones are H or OH. Bridge positions count the residues as written; N and C are the ends. Square brackets hold non-standard residues; d marks the D form. Peptide text beside a SMILES is read from it. * marks the point of attachment. Orn(Me) = CN(CCC[C@H](N[*:1])C(=O)[*:2])[*:3]; Orn(Pr) = CCCNCCC[C@H](N)C(=O)O; NHCH(CH2OH)2 = OCC(CO)N*; Orn = NCCC[C@H](N)C(=O)O; Dab = NCC[C@H](N)C(=O)O

What was measured:
Vasopressin V1a receptor [1] = molecular target: T1, Vasopressin V1a receptor (Homo sapiens, UniProt P37288); experiment: Agonist activity at recombinant human vasopressin V1a receptor expressed in HEK293 cells by luciferase reporter gene assay; type: functional, cell-based; conditions: read-out: EC50
Target sequence in this assay (P37288 whole entry): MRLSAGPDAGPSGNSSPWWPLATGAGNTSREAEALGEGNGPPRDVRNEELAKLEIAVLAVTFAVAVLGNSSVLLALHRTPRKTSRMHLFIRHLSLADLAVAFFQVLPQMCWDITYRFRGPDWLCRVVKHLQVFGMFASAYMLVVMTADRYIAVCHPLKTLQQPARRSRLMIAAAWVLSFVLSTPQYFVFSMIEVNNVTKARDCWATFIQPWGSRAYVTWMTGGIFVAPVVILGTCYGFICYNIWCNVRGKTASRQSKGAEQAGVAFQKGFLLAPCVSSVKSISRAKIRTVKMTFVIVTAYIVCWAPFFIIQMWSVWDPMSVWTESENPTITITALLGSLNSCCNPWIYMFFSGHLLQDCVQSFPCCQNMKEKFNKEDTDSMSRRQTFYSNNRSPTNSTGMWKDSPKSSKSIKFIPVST

[2] = molecular target: Vasopressin V1a/V2 (Homo sapiens) (UniProt P30518+P37288); experiment: Selectivity ratio of EC50 for human vasopressin V2 receptor to EC50 for human vasopressin V1a receptor
[3] = molecular target: T2, Vasopressin V1b receptor (Homo sapiens) (UniProt P47901); experiment: Partial agonist activity at recombinant human vasopressin V1b receptor expressed in Flp-In-293 cells by luciferase reporter gene assay; type: functional, cell-based
T2 sequence (whole entry): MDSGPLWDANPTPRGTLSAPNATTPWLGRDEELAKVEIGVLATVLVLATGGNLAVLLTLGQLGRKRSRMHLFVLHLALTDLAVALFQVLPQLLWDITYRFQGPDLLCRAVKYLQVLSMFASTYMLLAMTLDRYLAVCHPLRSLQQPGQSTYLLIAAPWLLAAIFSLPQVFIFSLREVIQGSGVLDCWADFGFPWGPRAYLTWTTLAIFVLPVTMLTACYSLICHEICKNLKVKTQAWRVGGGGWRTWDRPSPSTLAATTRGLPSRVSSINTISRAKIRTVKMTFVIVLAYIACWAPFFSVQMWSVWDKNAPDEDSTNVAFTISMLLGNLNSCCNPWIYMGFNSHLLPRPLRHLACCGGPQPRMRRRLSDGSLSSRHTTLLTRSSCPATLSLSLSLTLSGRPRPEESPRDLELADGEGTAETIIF
In short: (§1)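 Same luciferase reporter systems (OT in stable CHO-K1, V1b in stable Flp-In-293, each with transient NFAT-luciferase; V1a in HEK293 with NFAT-luciferase, V2 in HEK293 with CRE-luciferase). Peptides added for 5 h at 37 °C two days post-transfection, luminescence read. Partial agonism means efficacy <70%.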

Oxytocin receptor = molecular target: T3, Oxytocin receptor (Homo sapiens, UniProt P30559); experiment: Agonist activity at human OT receptor expressed in CHO-K1 cells by luciferase reporter gene assay; type: functional, cell-based
T3 sequence (P30559 whole entry): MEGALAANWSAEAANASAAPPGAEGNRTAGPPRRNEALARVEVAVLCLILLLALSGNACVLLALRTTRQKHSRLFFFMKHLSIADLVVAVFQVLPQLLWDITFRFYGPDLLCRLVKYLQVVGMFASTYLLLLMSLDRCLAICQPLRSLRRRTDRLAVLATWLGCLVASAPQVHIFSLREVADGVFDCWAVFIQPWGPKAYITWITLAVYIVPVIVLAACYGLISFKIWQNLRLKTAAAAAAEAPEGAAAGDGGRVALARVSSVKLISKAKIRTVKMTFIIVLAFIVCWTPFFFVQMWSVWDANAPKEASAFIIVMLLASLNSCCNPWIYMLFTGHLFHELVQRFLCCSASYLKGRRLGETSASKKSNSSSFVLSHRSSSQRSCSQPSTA

Vasopressin V1b receptor = molecular target: T4, Vasopressin V1b receptor (Homo sapiens, UniProt P47901); experiment: Agonist activity at recombinant human vasopressin V1b receptor expressed in Flp-In-293 cells by luciferase reporter gene assay; type: functional, cell-based; conditions: read-out: EC50
T4 sequence (P47901 whole entry): T2 sequence (whole entry)
In short: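 Reporter gene assays in HEK293 cells transiently cotransfected with V1a (human or rat) or human V2 receptor vector plus NFAT-luciferase (V1a) or CRE-luciferase (V2) reporter; V1b in Flp-In-293 stably expressing receptor, OT in CHO-K1 stably expressing receptor, both transiently transfected with NFAT-luciferase. Two days post-transfection, peptides added for 5 h at 37 °C, lysis with luciferin, luminescence read.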

Vasopressin V1a receptor [4] = molecular target: T1, Vasopressin V1a receptor; experiment: Partial agonist activity at recombinant human vasopressin V1a receptor expressed in HEK293 cells by luciferase reporter gene assay; type: functional, cell-based; in short: as §1
Target sequence in this assay (P37288 whole entry, looked up): as the sequence (P37288 whole entry) above

Homo sapiens [5] = species on record: Homo sapiens; experiment: Selectivity ratio of EC50 for human vasopressin V1b receptor to EC50 for human vasopressin V1a receptor
Vasopressin V2 receptor [6] = molecular target: T5, Vasopressin V2 receptor (Homo sapiens, UniProt P30518); experiment: Agonist activity at recombinant human vasopressin V2 receptor expressed in HEK293 cells by luciferase reporter gene assay; type: functional, cell-based
Homo sapiens [7] = species on record: Homo sapiens; experiment: Selectivity ratio of EC50 for human oxytocin receptor to EC50 for human vasopressin V1a receptor
Rattus norvegicus [8] = experiment: Vasoconstriction in Wistar rat assessed as assessed as decay in vasopressive duration of action at 3 nmol/kg, iv bolus measured over 10 sec interval; type: functional
In short: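 Fasted male Wistar rats (206–340 g) under isoflurane, then thiobutabarbital 150 mg/kg ip, ventilated, 37–38 °C, with carotid pressure and jugular dosing. Dibenamine 1.8 mg/rat iv pretreatment. Sequence: iv boluses (0.5 mL/kg) of heparinized vehicle, then two reference doses of 0.1 nmol/kg, then two test doses; one matches the reference diastolic pressure rise. Relative duration = reference decay rate / test decay rate; mean ± SEM.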

Vasopressin V2 receptor [9] = molecular target: T5, Vasopressin V2 receptor; experiment: Partial agonist activity at recombinant human vasopressin V2 receptor expressed in HEK293 cells by luciferase reporter gene assay; type: functional, cell-based; in short: as §1
Vasopressin V1a receptor [10] = molecular target: Vasopressin V1a receptor (Rattus norvegicus, UniProt P30560); experiment: Agonist activity at recombinant rat vasopressin V1a receptor expressed in HEK293 cells by luciferase reporter gene assay; type: functional, cell-based; conditions: read-out: EC50
Rattus norvegicus [11] = experiment: Vasoconstriction in Wistar rat assessed as decay in vasopressive duration of action at 0.3 nmol/kg, iv bolus measured over 10 sec interval; type: functional; design: unit not given here
[12] = molecular target: T6, Oxytocin receptor (Homo sapiens) (UniProt P30559); experiment: Partial agonist activity at human OT receptor expressed in CHO-K1 cells by luciferase reporter gene assay; type: functional, cell-based; in short: as §1
T6 sequence (whole entry): T3 sequence (P30559 whole entry)

T5 sequence (P30518 whole entry): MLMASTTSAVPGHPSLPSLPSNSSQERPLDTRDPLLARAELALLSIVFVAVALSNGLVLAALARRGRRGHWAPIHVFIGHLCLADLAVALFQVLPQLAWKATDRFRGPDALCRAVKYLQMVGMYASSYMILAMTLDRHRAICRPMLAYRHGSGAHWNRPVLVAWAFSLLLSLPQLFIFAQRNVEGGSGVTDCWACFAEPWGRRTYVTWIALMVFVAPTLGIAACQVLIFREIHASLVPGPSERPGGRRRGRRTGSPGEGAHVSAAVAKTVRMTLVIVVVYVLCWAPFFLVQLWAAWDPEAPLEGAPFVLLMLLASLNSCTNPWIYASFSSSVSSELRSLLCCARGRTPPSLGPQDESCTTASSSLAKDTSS
Chain of Vasopressin V1a/V2 (Homo sapiens) (P30518 whole entry, looked up): as the sequence (P30518 whole entry) above
Chain of Vasopressin V1a/V2 (Homo sapiens) (P37288 whole entry, looked up): as the sequence (P37288 whole entry) above
Chain of Vasopressin V1a receptor (Rattus norvegicus, UniProt P30560) (P30560 whole entry): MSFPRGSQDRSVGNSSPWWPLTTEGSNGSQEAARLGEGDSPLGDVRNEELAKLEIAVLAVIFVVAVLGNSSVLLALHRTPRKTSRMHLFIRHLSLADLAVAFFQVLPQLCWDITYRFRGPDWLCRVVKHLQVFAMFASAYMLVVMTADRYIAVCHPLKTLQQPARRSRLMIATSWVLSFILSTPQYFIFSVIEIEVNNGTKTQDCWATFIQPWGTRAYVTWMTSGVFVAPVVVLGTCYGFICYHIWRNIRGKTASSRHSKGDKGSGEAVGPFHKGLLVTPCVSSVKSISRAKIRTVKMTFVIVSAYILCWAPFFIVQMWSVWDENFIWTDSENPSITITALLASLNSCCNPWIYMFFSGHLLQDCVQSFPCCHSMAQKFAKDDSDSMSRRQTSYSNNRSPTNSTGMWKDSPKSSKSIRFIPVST

Structure (SMILES)	EC50 (Vasopressin V1a receptor [1])	Ratio EC50 [2]	Efficacy [3]	EC50 (Oxytocin receptor; cho-k1, read-out: EC50)	EC50 (Oxytocin receptor; read-out: pEC50 (converted))	EC50 (Vasopressin V1b receptor)	Efficacy (Vasopressin V1a receptor [4])	Ratio EC50 (Homo sapiens [5])	EC50 (Vasopressin V2 receptor [6]; hek293, read-out: EC50)	EC50 (Vasopressin V2 receptor [6]; read-out: pEC50 (converted))	Ratio EC50 (Homo sapiens [7])	Time (Rattus norvegicus [8])	Efficacy (Vasopressin V2 receptor [9])	EC50 (Vasopressin V1a receptor [10])	EC50 (Vasopressin V2 receptor [6]; read-out: EC50)	EC50 (Oxytocin receptor; read-out: EC50)	Time (Rattus norvegicus [11])	Efficacy [12]
CC[C@H](C)[C@@H]1NC(=O)[C@H](Cc2ccccc2)NC(=O)[C@@H](N)CSSC[C@@H](C(=O)N2CCC[C@H]2C(=O)N[C@@H](CCCN)C(=O)NCC(N)=O)NC(=O)[C@H](CC(N)=O)NC(=O)[C@H](CC(=O)NC(CO)CO)NC1=O (H-CFID(NHCH(CH2OH)2)NCP[Orn]G-NH2; disulfide 1-6)	16 nM	> 620	< 70%	> 10000 nM	> 10000 nM	62 nM	< 70%	3.8	> 10000 nM	> 10000 nM	> 620	–	–	–	–	–	–	–
CCNC(=O)C[C@@H]1NC(=O)[C@H]([C@@H](C)CC)NC(=O)[C@H](Cc2ccccc2)NC(=O)[C@@H](N)CSSC[C@@H](C(=O)N2CCC[C@H]2C(=O)N[C@@H](CCN)C(=O)NCC(N)=O)NC(=O)[C@H](CC(N)=O)NC1=O (H-CFID(NHEt)NCP[Dab]G-NH2; disulfide 1-6)	2.7 nM	590	–	> 10000 nM	> 10000 nM	21 nM	–	7.7	–	–	> 3700	1.3 unitless ratio	< 70%	4.8 nM	1600 nM	–	–	–
CCCNCCC[C@H](NC(=O)[C@@H]1CCCN1C(=O)[C@@H]1CSSC[C@H](N)C(=O)N[C@@H](Cc2ccccc2)C(=O)N[C@@H]([C@@H](C)CC)C(=O)N[C@@H](CC(N)=O)C(=O)N[C@@H](CC(N)=O)C(=O)N1)C(=O)NCC(N)=O (H-CFINNCP[Orn(Pr)]G-NH2; disulfide 1-6)	1.5 nM	> 6600	< 70%	> 10000 nM	> 10000 nM	31 nM	–	20	> 10000 nM	> 10000 nM	> 6600	–	–	–	–	–	–	–
CC[C@H](C)[C@@H]1NC(=O)[C@H](Cc2ccccc2)NC(=O)[C@@H](N)CSSC[C@@H](C(=O)N2CCC[C@H]2C(=O)N[C@@H](CCCN)C(=O)NCC(N)=O)NC(=O)[C@H](CC(N)=O)NC(=O)[C@H](CC(N)=O)NC1=O (H-CFINNCP[Orn]G-NH2; disulfide 1-6)	1.4 nM	> 7100	–	> 10000 nM	> 10000 nM	29 nM	–	20	> 10000 nM	> 10000 nM	> 7100	1.4 unitless ratio	–	8.2 nM	–	–	–	–
CC[C@H](C)[C@@H]1NC(=O)[C@H](Cc2ccccc2)NC(=O)[C@@H](N)CSSC[C@@H](C(=O)N2CCC[C@H]2C(=O)N[C@@H](CCCNC)C(=O)NCC(N)=O)NC(=O)[C@H](CC(N)=O)NC(=O)[C@H](CCC(N)=O)NC1=O (H-CFIQNCP[Orn(Me)]G-NH2; disulfide 1-6)	0.26 nM	500	–	–	–	74 nM	–	280	–	–	61	–	–	0.29 nM	130 nM	16 nM	2.6	< 70%
